# In article PMC3119707 (Reproduction (Cambridge, England), 2010):
# Where two headings read alike, the source gives them in different places.
# Key:
# [1] = tested on: cGMP in mouse ovarian follicles; assay: cGMP ELISA assay in isolated ovarian follicles; assay type: cell-based
# Outline: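 Cultured mouse antral follicles (24–32 h, FSH, 3 mg/ml BSA), treated 1 h with LH (350 nM) or epiregulin (100 nM), or 1 h 500 nM test compound then 1 h test compound + LH. 12–20 unfrozen follicles washed in Ca/Mg-free PBS, sonicated in 0.1 M HCl (±1% Triton X-100), heated 95°C 2 min, stored −80°C, assayed by cGMP ELISA. Concentration approximated from 20 nl estimated cellular volume; mean ± s.e.m.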
# ERK1 = ERK1 (Homo sapiens, UniProt P27361); assay: In vitro kinase profiling, ERK1; assay type: biochemical; conditions: 1 μM AG1478
# [2] = tested on: follicle-enclosed oocytes; assay: Nuclear envelope breakdown; assay type: cell-based, mouse
# Outline: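 Meiotic resumption scored by viewing the oocyte nucleus through the follicle wall from above (20X/0.4 NA long working distance objective). Follicles from 23–24-day B6SJLF1 mice were cultured 24–32 h in FSH-containing, serum-free medium (3 mg/ml BSA), 37°C, 5% CO2, checked at 24 h, and only healthy prophase-arrested ones used. LH at 350 nM. Experiments discarded when <70% of LH controls reached NEBD by 5 h.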
# [3] = tested on: gap junctions in mouse ovarian follicles; assay: Gap junction permeability by Alexa Fluor 350 tracer injection; assay type: cell-based; conditions: for MG/IC fluorescence ratio as percent of the basal level: one hour treatment, LH 350 nM, epiregulin 100 nM
# Outline: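 Antral follicles (~320–400 μm) from 23–24-day B6SJLF1 mice, cultured 24–32 h at 37°C, 5% CO2, in phenol-red-free MEMα with FSH and 3 mg/ml BSA; 1 h LH (350 nM) or epiregulin. Follicle-enclosed oocyte microinjected with 2.5 mM Alexa Fluor 350 (326 Da); two-photon imaging 20 min later; mural granulosa/inner cumulus fluorescence ratio; mean ± s.e.m., n = follicles.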
# EGFR [4] = biological target: T1, EGFR (Mus musculus, UniProt Q01279); assay: Immunoblot of EGFR phosphorylation on tyrosine 1068 in follicles; assay type: cell-based; conditions: 500 nM AG1478, follicles stimulated with LH
# [5] = tested on: cGMP in mouse ovarian follicles; conditions: ref Vaccari et al. 2009, cited from earlier work
# 110 kinases = assay: In vitro kinase profiling panel; assay type: biochemical; conditions: for percent of activity remaining: 1 μM AG1478
# EGFR kinase = conditions: read-out: IC50, EGFR kinase activity; in vitro; ref Levitzki & Gazit 1995; cited from earlier work
# EGFR [6] = biological target: T1, EGFR; conditions: 500 nM AG1478, follicles stimulated with LH; ref Panigone et al. 2008; cited from earlier work
# ERK2 = ERK2 (Homo sapiens, UniProt P28482); assay: In vitro kinase profiling, ERK2; assay type: biochemical; conditions: 1 μM AG1478
# [7] = tested on: gap junctions in mouse ovarian follicles; conditions: 10 μM U0126; ref Norris et al. 2008; cited from earlier work
# [8] = tested on: follicle-enclosed oocytes; conditions: U0126; ref Su et al., 2003; Norris et al. 2008; cited from earlier work
# MAP kinase = conditions: 10 μM U0126; ref Norris et al. 2008; cited from earlier work
# T1 sequence (Q01279 25-1210): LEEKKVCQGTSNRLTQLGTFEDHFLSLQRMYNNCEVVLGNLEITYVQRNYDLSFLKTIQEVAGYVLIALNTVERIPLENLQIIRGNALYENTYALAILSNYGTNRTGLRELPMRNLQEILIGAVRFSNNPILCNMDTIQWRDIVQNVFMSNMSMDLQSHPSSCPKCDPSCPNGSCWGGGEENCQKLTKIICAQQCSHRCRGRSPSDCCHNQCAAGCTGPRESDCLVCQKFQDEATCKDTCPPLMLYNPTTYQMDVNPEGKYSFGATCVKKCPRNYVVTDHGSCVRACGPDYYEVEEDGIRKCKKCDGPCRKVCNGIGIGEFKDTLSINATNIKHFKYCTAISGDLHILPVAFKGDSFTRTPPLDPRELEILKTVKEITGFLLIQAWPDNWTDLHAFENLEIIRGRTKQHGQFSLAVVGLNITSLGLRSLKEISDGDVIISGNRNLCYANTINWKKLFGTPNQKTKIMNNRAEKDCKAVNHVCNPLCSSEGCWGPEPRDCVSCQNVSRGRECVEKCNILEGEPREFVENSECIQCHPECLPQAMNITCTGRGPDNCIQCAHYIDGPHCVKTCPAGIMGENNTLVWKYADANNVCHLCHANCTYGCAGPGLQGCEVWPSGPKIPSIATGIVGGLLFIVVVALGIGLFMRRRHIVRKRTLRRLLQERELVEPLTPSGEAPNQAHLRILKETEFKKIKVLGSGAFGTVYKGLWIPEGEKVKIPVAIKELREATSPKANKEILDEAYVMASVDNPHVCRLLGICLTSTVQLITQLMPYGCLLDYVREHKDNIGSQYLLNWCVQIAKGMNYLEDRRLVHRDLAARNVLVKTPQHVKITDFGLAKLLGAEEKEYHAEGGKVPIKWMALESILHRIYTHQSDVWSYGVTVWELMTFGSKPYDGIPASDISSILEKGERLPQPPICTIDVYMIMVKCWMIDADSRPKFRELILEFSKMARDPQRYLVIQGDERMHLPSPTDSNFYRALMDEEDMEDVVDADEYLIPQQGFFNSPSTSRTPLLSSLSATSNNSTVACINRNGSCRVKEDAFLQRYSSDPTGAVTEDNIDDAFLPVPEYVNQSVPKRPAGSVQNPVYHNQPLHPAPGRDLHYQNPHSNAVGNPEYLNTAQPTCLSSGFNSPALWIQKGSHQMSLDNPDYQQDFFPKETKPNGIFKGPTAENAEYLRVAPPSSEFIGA
# ERK2, sequence (P28482 whole entry, species assumed): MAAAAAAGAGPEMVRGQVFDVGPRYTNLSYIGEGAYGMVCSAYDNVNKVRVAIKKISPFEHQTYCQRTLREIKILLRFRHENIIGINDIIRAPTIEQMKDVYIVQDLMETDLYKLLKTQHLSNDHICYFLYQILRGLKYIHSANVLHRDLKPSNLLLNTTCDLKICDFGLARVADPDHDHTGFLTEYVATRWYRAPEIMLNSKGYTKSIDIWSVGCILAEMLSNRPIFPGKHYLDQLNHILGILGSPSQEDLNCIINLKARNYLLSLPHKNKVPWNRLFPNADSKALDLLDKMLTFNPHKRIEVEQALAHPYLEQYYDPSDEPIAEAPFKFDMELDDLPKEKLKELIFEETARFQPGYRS
# ERK1, sequence (P27361 whole entry, species assumed): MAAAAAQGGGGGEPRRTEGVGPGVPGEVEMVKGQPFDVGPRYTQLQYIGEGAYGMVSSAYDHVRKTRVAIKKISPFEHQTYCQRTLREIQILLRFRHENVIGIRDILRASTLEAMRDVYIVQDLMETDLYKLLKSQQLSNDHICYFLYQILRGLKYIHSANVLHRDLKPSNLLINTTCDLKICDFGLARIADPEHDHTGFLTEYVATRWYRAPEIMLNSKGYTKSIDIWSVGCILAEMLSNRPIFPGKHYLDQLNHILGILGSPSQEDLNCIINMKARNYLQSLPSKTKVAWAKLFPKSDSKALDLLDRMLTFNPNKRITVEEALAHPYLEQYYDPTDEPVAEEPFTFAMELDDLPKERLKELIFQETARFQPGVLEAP
compound,measurement,setting,value
COc1cc2ncnc(Nc3cccc(Cl)c3)c2cc1OC [AG1478],cGMP as percent of the basal level,[1]; 1 hour after LH in the presence of 500 nM AG1478,~ 15%
same,inhibition of ERK1,ERK1,not inhibited
same,oocytes that had resumed meiosis,"[2]; 500 nM AG1478 + LH, observed at 20 hours",~ 30%
same,effect on nuclear envelope breakdown in response to LH,"[2]; 500 nM AG1478, observed at 6 hours",completely inhibited
same,gap junction permeability after LH application,[3]; in the presence of 500 nM AG1478,indistinguishable from that in an untreated follicle
same,LH-stimulated phosphorylation of the EGFR on tyrosine 1068,EGFR [4],indistinguishable from the basal level without LH
same,effect on the cGMP decrease in response to LH,[5]; 500 nM AG1478,completely inhibited
same,percent of activity remaining,110 kinases; seven of the 110 kinases tested,30-50%
same,percent of activity remaining,110 kinases; the other 101 kinases,> 50%
same,percent of activity remaining,110 kinases; two of the 110 kinases tested,10-20%
same,IC50,110 kinases; 101 out of the 110 kinases tested,> 1000 nM
same,effect on LH-induced EGFR phosphorylation on tyrosine 1068,EGFR [6],completely inhibits
same,inhibition of ERK2,ERK2,not inhibited
N#CC(=C(/N)Sc1ccccc1N)/C(C#N)=C(/N)Sc1ccccc1N [U0126],effect on the cGMP decrease in response to LH,"[1]; 10 μM U0126, 1 hour pretreatment then 1 hour U0126 + LH",did not have any inhibitory effect
same,effect on gap junction closure in response to LH,[7],completely inhibits
same,meiotic resumption in response to LH in the presence of inhibitor,[8],causes meiotic resumption
same,effect on MAP kinase activation in response to LH,MAP kinase,fully inhibit
epiregulin,part of the LH-induced follicle cGMP decrease caused by epiregulin,"[1]; 100 nM epiregulin, 1 hour, relative to LH",~ 80%
same,follicle cGMP concentration,[1]; 1 hour treatment with 100 nM epiregulin,~ 600 nM
same,oocytes that underwent nuclear envelope breakdown,"[2]; 100 nM epiregulin, by 4 hours",Approximately 90%
same,MG/IC fluorescence ratio as percent of the basal level,[3],32%
luteinizing hormone [LH],cGMP as percent of the basal level,[1]; 1 hour after LH application,~ 4%
same,follicle cGMP concentration,"[1]; 1 hour after LH application (350 nM), approximate",~ 100 nM
same,follicle cGMP concentration,"[1]; 5 hours after LH application (350 nM), approximate",~ 30 nM
same,MG/IC fluorescence ratio as percent of the basal level,[3],9%
same,cGMP as percent of the basal level,[5]; 1 hour after LH application,39%
